# Assay results reported in the RNAGym collection of RNA variant scans (doi:10.1002/anie.201605470).
# B1: Osa-1-4 twister ribozyme (parent)
# chain: CCGCCUAACACUGCCAAUGCCGGUCCCAAGCCCGGAUAAAAGUGGAGGGGGCGG
# Variants of: B1
# Assay: self-cleavage, relative activity (ratio to wild type); higher = more cleavage; co-transcriptional
# Summary of the method: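 Relative activity is the fraction cleaved divided by that of the wild-type ribozyme. The library came from a DNA template for a 54-nucleotide Oryza sativa twister ribozyme, doped at the 48 positions downstream of the cleavage site with 97 % wild-type base and 1 % of each other base. After 2 h of in vitro transcription at 37 °C with co-transcriptional self-cleavage, the RNA was reverse-transcribed with a template-switching oligonucleotide, amplified by PCR and deep-sequenced, and reads with or without upstream sequence gave the cleavage status.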
row,Variant,self-cleavage
1,CCGCCUGACACUGCCAAUGCCGGUCCCAAGCCCGGAAAAAAGUGGAGGGGGCGG [A7G U37A],0.27
2,CCGCCUUACACUGCCAAUGCCAGUCCCAAGCCCGGAUAAAAGUGGAGGGGGCGG [A7U G22A],0.09
3,CCGCCUUACACUGCCAAUGCCCGUCCCAAGCCCGGAUAAAAGUGGAGGGGGCGG [A7U G22C],0.07
4,CCGCCUUACACUGCCAAUGCCUGUCCCAAGCCCGGAUAAAAGUGGAGGGGGCGG [A7U G22U],0.06
5,CCGCCUUACACUGCCAAUGCCGGUCCCAAGCACGGAUAAAAGUGGAGGGGGCGG [A7U C32A],0.03
6,CCGCCUUACACUGCCAAUGCCGGUCCCAAGCGCGGAUAAAAGUGGAGGGGGCGG [A7U C32G],0.04
7,CCGCCUUACACUGCCAAUGCCGGUCCCAAGCUCGGAUAAAAGUGGAGGGGGCGG [A7U C32U],0.04
8,CCGCCUUACACUCCCAAUGCCGGUCCCAAGCCCGGAUAAAAGUGGAGGGGGCGG [A7U G13C],0.02
9,CCGCCUUACACUACCAAUGCCGGUCCCAAGCCCGGAUAAAAGUGGAGGGGGCGG [A7U G13A],0.04
10,CCGCCUUACACUUCCAAUGCCGGUCCCAAGCCCGGAUAAAAGUGGAGGGGGCGG [A7U G13U],0.06
11,CCGCCUUACACUGCCAAUGCCGGUACCAAGCCCGGAUAAAAGUGGAGGGGGCGG [A7U C25A],0.03
12,CCGCCUUACACUGCCAAUGCCGGUGCCAAGCCCGGAUAAAAGUGGAGGGGGCGG [A7U C25G],0.08
13,CCGCCUUACACUGCCAAUGCCGGUUCCAAGCCCGGAUAAAAGUGGAGGGGGCGG [A7U C25U],0.2
14,CCGCCUGACACUGCCAAUGCCGGUCCCAAGCCCGGAUAAAAGUGGAGGGGGCGA [A7G G54A],0.19
15,CCGCCUGACACUGCCAAUGCCGGUCCCAAGCCCGGAUAAAAGUGGAGGGGGCGU [A7G G54U],0.36
16,CCGCCUGACACUGCCAAUGCCGGUCCCAAGCCCGGAUAAAAGUGGAGGGGGCGC [A7G G54C],0.17
17,CCGCCUUACACUGCCAAUGCUGGUCCCAAGCCCGGAUAAAAGUGGAGGGGGCGG [A7U C21U],0.1
18,CCGCCUUACACUGCCAAUGCAGGUCCCAAGCCCGGAUAAAAGUGGAGGGGGCGG [A7U C21A],0.08
19,CCGCCUUACACUGCCAAUGCGGGUCCCAAGCCCGGAUAAAAGUGGAGGGGGCGG [A7U C21G],0.05
20,CCGCCUUACACUGCCAAUGCCGGUCCCAAGCCCGGAUAAAAGUGCAGGGGGCGG [A7U G45C],0.04
21,CCGCCUUACACUGCCAAUGCCGGUCCCAAGCCCGGAUAAAAGUGUAGGGGGCGG [A7U G45U],0.02
22,CCGCCUUACACUGCCAAUGCCGGUCCCAAGCCCGGAUAAAAGUGAAGGGGGCGG [A7U G45A],0.05
23,CCGCCUUACACUGCCAAUGCCGAUCCCAAGCCCGGAUAAAAGUGGAGGGGGCGG [A7U G23A],0.06
24,CCGCCUUACACUGCCAAUGCCGCUCCCAAGCCCGGAUAAAAGUGGAGGGGGCGG [A7U G23C],0.03
25,CCGCCUUACACUGCCAAUGCCGUUCCCAAGCCCGGAUAAAAGUGGAGGGGGCGG [A7U G23U],0.03

row,Variant,self-cleavage
1,CCGCCUGACACUGCCAAUGCCGGUCCCAAGCCCGGAUAAAAGUGGAGGGGGCAG [A7G G53A],0.16
2,CCGCCUGACACUGCCAAUGCCGGUCCCAAGCCCGGAUAAAAGUGGAGGGGGCCG [A7G G53C],0.06
3,CCGCCUGACACUGCCAAUGCCGGUCCCAAGCCCGGAUAAAAGUGGAGGGGGCUG [A7G G53U],0.1
4,CCGCCUGACACAGCCAAUGCCGGUCCCAAGCCCGGAUAAAAGUGGAGGGGGCGG [A7G U12A],0.16
5,CCGCCUGACACGGCCAAUGCCGGUCCCAAGCCCGGAUAAAAGUGGAGGGGGCGG [A7G U12G],0.12
6,CCGCCUGACACCGCCAAUGCCGGUCCCAAGCCCGGAUAAAAGUGGAGGGGGCGG [A7G U12C],0.1
7,CCGCCUUACACUGUCAAUGCCGGUCCCAAGCCCGGAUAAAAGUGGAGGGGGCGG [A7U C14U],0.07
8,CCGCCUUACACUGGCAAUGCCGGUCCCAAGCCCGGAUAAAAGUGGAGGGGGCGG [A7U C14G],0.23
9,CCGCCUUACACUGACAAUGCCGGUCCCAAGCCCGGAUAAAAGUGGAGGGGGCGG [A7U C14A],0.03
10,CCGCCUUACACUGCCAAUGCCGGUCCAAAGCCCGGAUAAAAGUGGAGGGGGCGG [A7U C27A],0.06
11,CCGCCUUACACUGCCAAUGCCGGUCCGAAGCCCGGAUAAAAGUGGAGGGGGCGG [A7U C27G],0.04
12,CCGCCUUACACUGCCAAUGCCGGUCCUAAGCCCGGAUAAAAGUGGAGGGGGCGG [A7U C27U],0.06
13,CCGCCUUACACUGCGAAUGCCGGUCCCAAGCCCGGAUAAAAGUGGAGGGGGCGG [A7U C15G],0.11
14,CCGCCUUACACUGCAAAUGCCGGUCCCAAGCCCGGAUAAAAGUGGAGGGGGCGG [A7U C15A],0.06
15,CCGCCUUACACUGCUAAUGCCGGUCCCAAGCCCGGAUAAAAGUGGAGGGGGCGG [A7U C15U],0.06
16,CCGCCUGACACUGCCAAUGCCGGCCCCAAGCCCGGAUAAAAGUGGAGGGGGCGG [A7G U24C],0.07
17,CCGCCUGACACUGCCAAUGCCGGACCCAAGCCCGGAUAAAAGUGGAGGGGGCGG [A7G U24A],0.08
18,CCGCCUGACACUGCCAAUGCCGGGCCCAAGCCCGGAUAAAAGUGGAGGGGGCGG [A7G U24G],0.04
19,CCGCCUGACACUGCCAAUGCCGGUCCCAAGCCCGGAUAAAAGUGGAGGGGCCGG [A7G G51C],0.05
20,CCGCCUGACACUGCCAAUGCCGGUCCCAAGCCCGGAUAAAAGUGGAGGGGUCGG [A7G G51U],0.08
21,CCGCCUUACACUGCCAAUGCCGGUCCCAAGCCCGGAUAAAAGUGGAGGGGGCGG [A7U],0.07
22,CCGCCUUACACUGCCAAUGCCGGUCCCAAGCCCGUAUAAAAGUGGAGGGGGCGG [A7U G35U],0.06
23,CCGCCUUACACUGCCAAUGCCGGUCCCAAGCCCGCAUAAAAGUGGAGGGGGCGG [A7U G35C],0.07
24,CCGCCUUACACUGCCAAUGCCGGUCCCAAGCCCGAAUAAAAGUGGAGGGGGCGG [A7U G35A],0.07
